Laboratory results as given in ChEMBL document CHEMBL3351425, “Lactones from Ficus auriculata and their effects on the proliferation function of primary mouse osteoblasts in vitro” (2014).

What was measured:
Format in all cases: functional, Osteoblast
[1] = Induction of cell proliferation in osteoblasts (unknown origin) at 1 uM after 48 hrs by MTT assay relative to untreated control
How it was run: (§1)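 Primary mouse osteoblasts were seeded at 2 × 10^3 cells/well and cultured 24 h, then exposed to compound for 48 h. MTT (5.0 mg/ml) was added for a further 4 h at 37 °C, and formazan was dissolved in DMSO. OD was read at 570 nm. Viability = (OD sample − blank)/(OD untreated control − blank) × 100. The blank was cell-free medium.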

[2] = Induction of cell proliferation in osteoblasts (unknown origin) at 10 uM after 48 hrs by MTT assay relative to untreated control; how it was run: as §1
[3] = Induction of cell proliferation in osteoblasts (unknown origin) at 100 uM after 48 hrs by MTT assay relative to untreated control; how it was run: as §1

| Compound | Activity [1] | Activity [2] | Activity [3] |
| --- | --- | --- | --- |
| COc1cc(O)cc2c1C(=O)O[C@H](C)CCCCCCC2 | 3.45% | 14.19% | 51.55% |
| C[C@@H]1CCCCCCCc2cc(O)cc(O)c2C(=O)O1 | 1.67% | -4.54% | 19.48% |
| COc1cc(O)cc2c1C(=O)O[C@H](C)CCC(=O)CCCC2 | 2.87% | -4.29% | 3.28% |
| COC1=CC(=O)C=C2CCCCC(=O)CC[C@@H](C)OC(=O)[C@@]21O | 12.54% | 10.92% | 19.62% |
| COC1=CC(=O)C=C2CCCC(=O)CCC[C@@H](C)OC(=O)[C@@]21O | 10% | 8.94% | 2.61% |
| COC1=CC(=O)C=C2CCCCCCC[C@@H](C)OC(=O)[C@@]21O | -7.91% | -43.92% | -68.32% |
| COc1cc(O)cc2c1C(=O)O[C@H](C)CC[C@@H](O)CCCC2 | 3.97% | -6.67% | 2.1% |
| [F-].[Na+] [SODIUM FLUORIDE] | 12.15% | 18.76% | 22.54% |
